# Measured values as given in PMC2745822 (The Journal of pharmacology and experimental therapeutics, 2008).
# Positions count from the first letter of the chain named.
# How the values were obtained:
# rM4 receptor = biological target: T1, rM4 receptor (Rattus norvegicus, UniProt P08485); assay: [3H]NMS equilibrium radioligand binding, membranes from rM4-expressing CHO cells
# T1 sequence (P08485 1-478): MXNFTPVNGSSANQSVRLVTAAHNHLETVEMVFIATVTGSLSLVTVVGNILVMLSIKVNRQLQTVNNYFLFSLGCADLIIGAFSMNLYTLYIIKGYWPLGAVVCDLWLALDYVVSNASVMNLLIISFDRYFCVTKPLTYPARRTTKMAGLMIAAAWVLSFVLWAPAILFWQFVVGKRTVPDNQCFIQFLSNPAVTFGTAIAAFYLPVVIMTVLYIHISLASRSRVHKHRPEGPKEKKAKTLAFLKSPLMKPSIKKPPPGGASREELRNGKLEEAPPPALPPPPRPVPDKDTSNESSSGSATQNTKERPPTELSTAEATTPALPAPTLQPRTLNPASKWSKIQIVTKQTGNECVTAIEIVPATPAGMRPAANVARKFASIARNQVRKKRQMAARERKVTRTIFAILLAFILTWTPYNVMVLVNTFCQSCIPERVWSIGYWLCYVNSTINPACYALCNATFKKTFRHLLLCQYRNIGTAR
# human M4 = biological target: T2, human M4 (Homo sapiens, UniProt P08173); assay: Millipore GPCR Profiler functional screen, human M4; assay type: cell-based; details: full agonist CRC
# T2 sequence (P08173 1-479): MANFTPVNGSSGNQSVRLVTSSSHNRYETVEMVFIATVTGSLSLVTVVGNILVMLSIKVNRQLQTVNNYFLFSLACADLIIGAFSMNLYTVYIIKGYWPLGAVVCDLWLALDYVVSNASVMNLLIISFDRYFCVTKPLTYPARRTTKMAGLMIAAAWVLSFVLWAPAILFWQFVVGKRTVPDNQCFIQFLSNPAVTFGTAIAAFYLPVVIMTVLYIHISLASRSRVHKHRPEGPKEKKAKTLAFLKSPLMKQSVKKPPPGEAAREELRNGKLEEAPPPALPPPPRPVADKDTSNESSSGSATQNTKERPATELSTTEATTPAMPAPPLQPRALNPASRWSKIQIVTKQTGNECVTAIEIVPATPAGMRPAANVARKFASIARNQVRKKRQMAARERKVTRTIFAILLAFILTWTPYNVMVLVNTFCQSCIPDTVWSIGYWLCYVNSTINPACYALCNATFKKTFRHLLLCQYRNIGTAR
# How it was run: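 Outsourced functional screening paradigm covering 16 GPCRs, chosen as family A subtypes among the closest relatives of mAChRs. Test compound was assessed for agonist, antagonist and allosteric potentiator activity by its effect on full concentration-response curves of each receptor's agonist.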
# M3 mAChR = M3 mAChR (Homo sapiens, UniProt P20309); assay: Calcium mobilization selectivity assay, CHO K1 cells expressing M3; assay type: cell-based; details: 30 µM compound
# How it was run: (§1)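 CHO K1 cells stably expressing rat M1 or human M3 or M5, coupled through endogenous Gq. Seeded 50,000 cells/well and held overnight in antibiotic-free medium at 37°C/5% CO2. Loaded with 2 µM Fluo-4 AM for 45 min at 37°C in HBSS/20 mM HEPES/2.5 mM probenecid, pH 7.4. […] Three independent experiments.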
# M1 mAChR = biological target: T3, M1 mAChR (Rattus norvegicus, UniProt P08482); assay: Calcium mobilization selectivity assay, CHO K1 cells expressing M1; assay type: cell-based; details: 30 µM compound
# T3 sequence (P08482 1-460): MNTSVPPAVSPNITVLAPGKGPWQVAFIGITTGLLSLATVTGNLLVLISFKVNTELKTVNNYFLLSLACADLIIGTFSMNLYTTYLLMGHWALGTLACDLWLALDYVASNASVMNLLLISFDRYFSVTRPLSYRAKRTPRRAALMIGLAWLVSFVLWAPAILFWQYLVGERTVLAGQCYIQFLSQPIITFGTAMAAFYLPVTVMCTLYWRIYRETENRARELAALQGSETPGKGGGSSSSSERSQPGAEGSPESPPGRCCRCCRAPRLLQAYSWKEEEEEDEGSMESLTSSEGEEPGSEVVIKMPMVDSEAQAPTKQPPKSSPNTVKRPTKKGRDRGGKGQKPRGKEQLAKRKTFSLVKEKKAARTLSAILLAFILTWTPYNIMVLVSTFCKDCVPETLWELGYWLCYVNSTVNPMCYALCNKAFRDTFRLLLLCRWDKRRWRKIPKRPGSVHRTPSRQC
# How it was run: as §1
# GABAA receptors = assay: MDS Pharma LeadProfiling Screen, flunitrazepam binding; details: 10 µM
# M1 = biological target: T4, M1 (Homo sapiens, UniProt P11229); assay: Millipore GPCR Profiler functional screen, M1; assay type: cell-based; details: full agonist CRC
# T4 sequence (P11229 1-460): T3 sequence (P08482 1-460) with V5A, S254T, S309P, K320R, G337A, V413I
# [1] = biological target: T5, human M4 muscarinic receptor (Homo sapiens, UniProt P08173)
# T5 sequence (P08173 1-479): T2 sequence (P08173 1-479)
# Sequence of M3 mAChR (P20309 whole entry): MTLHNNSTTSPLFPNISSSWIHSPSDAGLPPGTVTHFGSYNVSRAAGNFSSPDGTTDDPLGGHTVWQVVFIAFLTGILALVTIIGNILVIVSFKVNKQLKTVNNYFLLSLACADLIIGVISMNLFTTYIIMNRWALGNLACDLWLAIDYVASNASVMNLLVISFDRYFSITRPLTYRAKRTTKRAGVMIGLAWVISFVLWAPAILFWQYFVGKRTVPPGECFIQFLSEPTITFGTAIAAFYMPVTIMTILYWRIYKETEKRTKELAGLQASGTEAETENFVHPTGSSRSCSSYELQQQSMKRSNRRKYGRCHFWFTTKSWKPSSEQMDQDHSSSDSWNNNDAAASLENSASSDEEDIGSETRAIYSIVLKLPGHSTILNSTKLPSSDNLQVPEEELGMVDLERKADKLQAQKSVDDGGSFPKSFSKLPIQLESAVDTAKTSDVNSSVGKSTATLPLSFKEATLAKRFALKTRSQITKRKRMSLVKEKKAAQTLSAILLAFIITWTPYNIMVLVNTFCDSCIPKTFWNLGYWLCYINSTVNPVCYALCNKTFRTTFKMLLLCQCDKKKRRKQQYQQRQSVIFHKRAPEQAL
smiles,measurement,setting,value
"Cc1cc(C)c2c(N)c(C(=O)NCc3ccc4c(c3)OCO4)sc2n1 [VU0152099, 3-amino-N-(benzo[d][1,3]dioxol-5-ylmethyl)-4,6-dimethylthieno[2,3-b]pyridine carboxamide]",displacement of [3H]NMS,"rM4 receptor; 0.1 nM [3H]NMS, concentrations up to 30 µM",neither M4 PAM displaced
same,leftward shift in the potency of ACh to displace [3H]NMS,rM4 receptor; 10 µM compound,25 fold
same,potentiation of ACh-induced activation of human M4,human M4,induced a robust potentiation of ACh-induced activation of human M4
same,shift in the ACh CRC at M3,M3 mAChR,No shift in the ACh CRC was observed
same,shift in the ACh CRC at M1,M1 mAChR,No shift in the ACh CRC was observed
same,displacement of flunitrazepam binding,GABAA receptors,51%
same,potentiator activity at M1,M1,had no potentiator activity at M1
same,leftward shift in the ACh CRC,[1]; 10 µM compound,≈ 30 fold
same,maximal response to ACh,[1]; in presence of compound,approximately 130%
